Screens as filed in PubChem BioAssay.
Hits are enriched below; roughly 9.2% of the tested compounds scored in any of these assays.
ERb SRC1 inh = inhibitors of ERβ-SRC1 coactivator interaction, primary screen, biochemical, TR-FRET, ERβ LBD, SRC-1 peptide; Estrogen receptor beta (Homo sapiens), Q92731; TR-FRET ER-beta LBD / SRC1-Cy5 peptide binding; receptor agonist-loaded with 1 µM estradiol; inhibition, % at 25.6 µM; hit rate 1.3% among 86,000; AID 633, 2007;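 active = compounds whose percent inhibition of the receptor-coactivator binding signal exceeds about 50% in the single-dose screen, limit read from the data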;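 note: 0% = receptor plus peptide wells without compound and 100% = peptide-only wells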
Target sequence (Q92731 whole entry, looked up, the tested form may be a part): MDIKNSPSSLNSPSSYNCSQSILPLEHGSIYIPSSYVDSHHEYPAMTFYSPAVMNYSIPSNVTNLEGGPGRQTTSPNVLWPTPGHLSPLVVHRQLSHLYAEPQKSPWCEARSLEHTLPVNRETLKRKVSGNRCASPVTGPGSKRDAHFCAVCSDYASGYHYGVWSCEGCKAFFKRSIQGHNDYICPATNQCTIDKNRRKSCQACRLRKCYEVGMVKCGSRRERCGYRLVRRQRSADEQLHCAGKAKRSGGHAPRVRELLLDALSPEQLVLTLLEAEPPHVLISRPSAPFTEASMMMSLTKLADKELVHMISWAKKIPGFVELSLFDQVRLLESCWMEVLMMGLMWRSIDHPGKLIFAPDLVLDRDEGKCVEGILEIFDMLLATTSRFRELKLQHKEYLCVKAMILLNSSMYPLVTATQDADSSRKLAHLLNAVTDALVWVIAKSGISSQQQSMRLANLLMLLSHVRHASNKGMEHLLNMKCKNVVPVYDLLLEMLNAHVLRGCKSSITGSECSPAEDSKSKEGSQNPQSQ
ERa SRC1 inh = ERα–SRC-1 coactivator interaction inhibitors, primary screen, biochemical, TR-FRET, ERα LBD, estradiol-bound | inhibition, % at 25.6 µM | TR-FRET ER-alpha LBD / SRC-1 peptide | hit rate 1.7% among 86,000 | Estrogen receptor (Homo sapiens), P03372; in the data active = inhibition above about 50%;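 note: 0% = receptor plus peptide control and 100% = peptide only without receptor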
HUVEC inhibit = inhibitors of HUVEC proliferation, primary screen, cell-based, 384-well. CellTiter-Glo luminescence, 72 h; active compounds read low. viability, % at 10 µM (by protocol). hit rate 1.1% among 86,000;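 active = viability at or below 30%; inactive = viability above 30%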;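 note: 100% = median luminescence of DMSO-only cell control wells on each plate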
ERa coact pot = enhancers of ERα–SRC-1 coactivator binding, primary screen, biochemical, TR-FRET, ERα LBD, low estradiol. TR-FRET ERalpha-LBD/SRC-Cy5 coactivator binding, 2 h; 100 = basal binding, no effect. coactivator binding (% of control), % at 25.6 µM. hit rate 1.3% among 86,000. AID 639, 2007; in the data active = activity above about 200%;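 note: binding measured in presence of low estradiol as agonist stimulus; 0% = peptide alone without receptor and 100% = receptor with peptide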
Fibroblast inh = antiproliferative effect on LL 47 fibroblasts – human, LL 47 cells, CellTiter-Glo luminescence, primary screen. LL 47 human lung fibroblast viability, ATP luminescence; active compounds read low. viability, % at 10 µM. hit rate 1.1% among 85,000. AID 719, 2007;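 active = viability at or below 50% in the single dose screen; inactive = viability above 50%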;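 note: compound exposure lasted 72 h before the ATP readout; 100% = median luminescence of untreated cell-only wells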
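Test system: LL 47 human lung fibroblasts; Quantity: 1,150 cells/well; Buffer or medium: IMEM plus 15% FBS; Dosing: tenfold compound dosing solution, DMSO at 0.1%; Timing: overnight cell rest, 72 h compound treatment at 37 °C; Detection: ATP-based CellTiter-Glo luminescent readout; Read-out basis: viability percentage against median untreated-cell control; Controls: cell-only wells, no compound.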
H69AR growth 86K = proliferation blockers of H69AR lung cancer cells, primary screen, cell-based, human, 86K library; AID 598, 2007; H69AR lung tumor viability, ATP luminescence, 72 h; active compounds read low; viability, % at 10 µM; hit rate 6% among 85,000;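 active = viability at or below 40%; inactive = viability above 40%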;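 note: multidrug resistant small cell line overexpressing MRP-1 efflux transporter; 100% = mean luminescence of untreated control wells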
Starred values were filed as active, the others as inactive; . = not tested or not shown; [ ] = remark or other dose.

SMILES	ERb SRC1 inh	ERa SRC1 inh	HUVEC inhibit	ERa coact pot	Fibroblast inh	H69AR growth 86K
Cc1ccccc1OC(C)c1nc(-c2ccccc2)no1 (configuration not stated)	-10	-39	105	99	104	95
CN1CCc2nc(SCC(=O)Nc3ccc(F)cc3)c(C#N)cc2C1	49	83*	111	38	94	86
Cc1nn(-c2ccccc2)c2sc(C(=O)NC3CCCCC3)cc12	0	-10	81	105	103	59
N#Cc1c(N)sc2c1CCCCCC2	1	-8	89	73	97	101
Fc1cccc(CN2CCN(c3ncccn3)CC2)c1	3	5	97	112	106	99
CCCn1c(SCc2cc(=O)oc3ccc4ccccc4c23)n[nH]c1=O	8	-3	103	81	96	89
CCN(CC)S(=O)(=O)c1ccc(NC2=NS(=O)(=O)c3ccccc32)cc1	3	0	90	114	108	83
O=C(c1ccco1)N1CCN(c2c(-c3ccccc3)c3cc(Cl)ccc3[nH]c2=O)CC1	16	25	63	223*[fluorescence artefact?]	92	101
CCOC(=O)c1cc2sccc2n1CC(=O)N1c2ccccc2CC1C (configuration not stated)	7	17	12*	83	69	4.7*
Cc1nc2c3cc(Cl)ccc3n(CCN3CCCCC3)c2s1	6	-5	47	111	49*	26*
CCc1ccc2[nH]c(=O)c(CN(Cc3ccc4c(c3)OCO4)C(=O)c3ccco3)cc2c1	41	74*	77	74	94	80
CC(C)NC(=O)c1cc(-n2cnnc2)ccc1Cl	8	7	99	97	106	89
COc1ccc(Cc2nc(C(=O)Nc3ccc(F)cc3)cs2)cc1	-13	-1	46	105	91	61
Cc1ccc(-c2nnn(CCC(=O)NC3CCCC3)n2)cc1	1	5	102	107	114	104
CN1CCCC(OC(=O)CCCC(=O)OC2CCCN(C)C2)C1 (configuration not stated)	3	2	95	128	97	96
CCCN(CCC)S(=O)(=O)c1ccc(NC(=O)Cc2cccs2)cc1	48	63*	75	79	92	57
CCc1nnc(NC(=O)CSc2nccn2-c2cc(C)cc(C)c2)s1	-3	13	78	102	99	22*
Cc1ccccc1Nc1nc(N)nc(CN(C)c2ccccc2)n1	-1	-20	87	114	91	77
CCC(C)NS(=O)(=O)c1ccc(OCC(=O)N2CCC(C)CC2)cc1 (configuration not stated)	-26	-18	96	96	95	92
COc1ccc(CNC(=O)COC(=O)c2cc(-c3ccco3)nc3ccccc23)cc1	77*	87*[fluorescence artefact?]	89	53	95	71
COc1ccc(OC)c(-c2nnc(-c3ccc(C)o3)o2)c1	11	-1	74	103	87	70
FC(F)Sc1ccc(NC(=S)NC2CCCCC2)cc1	-9	5	49	87	96	18*
CCC(C)(C)n1nnnc1C(c1ccc2ncccc2c1)N1CCCCCC1 (configuration not stated)	-12	-15	93	96	93	85
N=C1N(/N=C/c2ccccc2)C(=Nc2ccccc2)C(=S)N1c1ccccc1	-4	0	66	103	62	1.6*
O=S(=O)(Nc1ncn[nH]1)c1ccc(Cl)cc1	-9	-8	96	100	100	93
SMILES	ERb SRC1 inh	ERa SRC1 inh	HUVEC inhibit	ERa coact pot	Fibroblast inh	H69AR growth 86K
Cn1c(N)c(C(=O)CSc2nc3ccccc3n2-c2ccccc2)c(=O)n(C)c1=O	38	48	90	231*[fluorescence artefact?]	96	82
CC(C)OC(=O)c1c(NC(=O)c2ccco2)sc2c1CCCCC2	11	26	108	83	90	87
Cc1ccc(C)c2[nH]c(=O)c(CN(CCN3CCCC3)C(=O)Nc3cccc(Cl)c3)cc12	3	11	21*	127	28*	0.6*
COc1ccc(NS(=O)(=O)c2ccc(N)c(C(=O)O)c2)cc1	19	57*[fluorescence artefact?]	94	69	.	68
c1ccc2c(c1)[nH]c1c(N3CCC4(CC3)OCCO4)ncnc12	-3	-2	77	114	89	39*
CCOC(=O)N1CCN(C(=O)CSCC(=O)Nc2nc(-c3ccc(-c4ccccc4)cc3)cs2)CC1	33	42	55	55	82	0.7*
c1ccc(-c2nc3c4ccccc4nc(N4CCN(c5ccccn5)CC4)n3n2)cc1	-1	15	78	215*[fluorescence artefact?]	97	55
CCCn1c(=O)c2ccccc2n2c(SCc3nc4ccccc4s3)nnc12	4	-3	85	125	.	31*
C=CCSC1=N/C(=C\c2ccc(C)o2)C(=O)S1	12	2	99	96	98	83
CCOC(=O)CCCc1c[nH]c2ccccc12	0	3	86	110	105	93
CCOC(=O)COc1cccc2c(=O)n(CC(=O)NCc3ccc4c(c3)OCO4)ccc12	14	34	56	161	63	26*
Cc1c(C(=O)NCc2ccccc2)oc2ccc(S(=O)(=O)N3CCCC3)cc12	-2	2	60	113	89	56
O=C1CN(C(=O)COC(=O)C2=COCCO2)c2ccccc2N1	10	1	96	105	93	112
CCN(CC)c1ccc(NC(=O)OC)cc1	4	0	108	82	95	87
CCOC(=O)N1CCC(Nc2c(-c3ccc(C)c(C)c3)c(=O)c2=O)CC1	1	0	94	116	100	33*
